Among the data in ChEMBL document CHEMBL1145801, “Inhibition of Cdc25 phosphatases by indolyldihydroxyquinones” (J Med Chem, 2003) are IC50 and inhibition values, retold here.

By pIC50 is commonly meant −log10 of the IC50, conventionally taken in molar units. A word on the inhibition: it is the percentage by which the read-out fell short of the control. A low value points to little suppression.

The target of test [1] is T1, M-phase inducer phosphatase 1 (Homo sapiens, UniProt P30304).
T1 sequence (P30304 whole entry): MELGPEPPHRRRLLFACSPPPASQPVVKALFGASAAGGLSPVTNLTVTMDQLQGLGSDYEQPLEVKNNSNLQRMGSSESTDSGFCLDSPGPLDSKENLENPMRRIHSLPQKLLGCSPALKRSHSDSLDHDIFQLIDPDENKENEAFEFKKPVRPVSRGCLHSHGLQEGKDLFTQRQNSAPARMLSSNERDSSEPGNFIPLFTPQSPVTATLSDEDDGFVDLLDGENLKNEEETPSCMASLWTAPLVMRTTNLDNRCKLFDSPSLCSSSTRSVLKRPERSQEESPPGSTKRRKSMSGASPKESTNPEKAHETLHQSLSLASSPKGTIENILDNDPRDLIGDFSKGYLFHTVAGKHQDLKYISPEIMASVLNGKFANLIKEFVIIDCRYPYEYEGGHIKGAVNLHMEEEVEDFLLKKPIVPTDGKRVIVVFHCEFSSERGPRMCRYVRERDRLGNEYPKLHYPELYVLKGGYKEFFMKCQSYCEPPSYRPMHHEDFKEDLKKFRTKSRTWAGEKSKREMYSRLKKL
In words: Eight point inhibitory concentration against Cell division cycle 25A was determined. An outline of the steps:
(§1)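 Phosphatase activity measured with 3-O-methylfluorescein phosphate at 50 μM (~5 × Km), product formation followed at 477 nm by UV-vis under initial velocity conditions (2–5% turnover) in time-dependent assays. Eight inhibitor concentrations were used, and IC50 was obtained by fitting to a dose–response equation.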

Test [2] has as its target T2, M-phase inducer phosphatase 3 (Homo sapiens, UniProt P30307).
T2 sequence (P30307 whole entry): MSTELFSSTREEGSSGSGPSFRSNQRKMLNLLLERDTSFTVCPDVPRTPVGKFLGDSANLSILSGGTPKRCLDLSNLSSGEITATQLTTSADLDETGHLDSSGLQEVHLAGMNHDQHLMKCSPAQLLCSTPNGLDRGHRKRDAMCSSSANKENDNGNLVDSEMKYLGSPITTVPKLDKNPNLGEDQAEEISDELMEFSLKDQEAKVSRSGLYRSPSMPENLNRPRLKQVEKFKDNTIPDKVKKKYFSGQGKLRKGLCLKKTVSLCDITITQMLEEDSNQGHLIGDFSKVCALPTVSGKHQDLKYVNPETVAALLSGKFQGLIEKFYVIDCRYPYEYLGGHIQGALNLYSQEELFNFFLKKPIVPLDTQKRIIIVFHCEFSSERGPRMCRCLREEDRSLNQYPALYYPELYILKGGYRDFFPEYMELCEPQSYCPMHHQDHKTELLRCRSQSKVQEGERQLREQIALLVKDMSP
As to the kind of experiment: Eight point inhibitory concentration against Cell division cycle 25 degree C was determined. In short, it runs like this: as §1

Test [3] has as its target T3, M-phase inducer phosphatase 3 (Homo sapiens) (UniProt P30307).
T3 sequence (whole entry): T2 sequence (P30307 whole entry)
As to the kind of experiment: Percent inhibition of cell division cycle 25 degree C at 50 uM. In short, it runs like this:
(§2)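 Single-point screen at 50 μM inhibitor against Cdc25A, Cdc25B or Cdc25C with 50 μM 3-O-methylfluorescein phosphate, product followed at 477 nm in time-dependent assays. Activity was compared with a simultaneous no-inhibitor control, and selected compounds were run in duplicate (average error ±7%).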

In test [4] the target is T4, M-phase inducer phosphatase 2 (Homo sapiens) (UniProt P30305).
T4 sequence (whole entry): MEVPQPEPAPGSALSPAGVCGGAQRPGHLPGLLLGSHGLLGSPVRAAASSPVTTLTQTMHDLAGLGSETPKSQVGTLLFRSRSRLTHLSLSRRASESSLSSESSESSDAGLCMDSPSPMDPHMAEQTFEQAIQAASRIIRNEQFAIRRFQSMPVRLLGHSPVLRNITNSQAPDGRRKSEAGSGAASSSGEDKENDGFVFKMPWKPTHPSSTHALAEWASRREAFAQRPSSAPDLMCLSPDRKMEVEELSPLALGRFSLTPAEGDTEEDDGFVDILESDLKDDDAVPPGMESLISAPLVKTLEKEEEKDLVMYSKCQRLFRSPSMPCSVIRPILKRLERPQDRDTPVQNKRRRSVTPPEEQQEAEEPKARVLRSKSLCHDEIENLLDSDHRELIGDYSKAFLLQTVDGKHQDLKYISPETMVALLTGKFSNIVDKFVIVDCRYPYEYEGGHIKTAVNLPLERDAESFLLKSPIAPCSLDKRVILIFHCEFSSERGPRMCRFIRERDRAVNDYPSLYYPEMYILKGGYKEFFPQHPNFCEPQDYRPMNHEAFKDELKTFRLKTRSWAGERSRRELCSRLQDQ
As to the kind of experiment: Percent inhibition of cell division cycle 25B at 50 uM. An outline of the steps:
as §2

In test [5] the target is T5, M-phase inducer phosphatase 1 (Homo sapiens) (UniProt P30304).
T5 sequence (whole entry): T1 sequence (P30304 whole entry)
In words: Percent inhibition of cell division cycle 25A at 50 uM. In short, it runs like this:
as §2

pIC50: −log10 of the molar value.

Regarding `CC(C)=CCC/C(C)=C/Cc1cccc2c(C3=C(O)C(O)=CC(=O)C3=O)c[nH]c12`, the pIC50 is 6.00 in test [1] and 5.00 in test [2]. Also, the inhibition in test [3] was determined as 96%; in test [4], 95%; in test [5], 86%.

On to `Cc1ccc2c(C3=C(O)C(O)=CC(=O)C3=O)c[nH]c2c1`, for which the inhibition stood at 28% in test [3], 16% in test [4] and 66% in test [5].

With `Cc1ccc2c(C3=C(O)C(O)=CC(=O)C3=O)c[nH]c2c1C`, the inhibition in test [3] is 20%; in test [4] it was 32%; in test [5] it was 9%.

Take `Cc1ccc2[nH]c(C)c(C3=C(O)C(O)=CC(=O)C3=O)c2c1`: the inhibition was determined as 25% in test [3], 20% in test [4] and 18% in test [5].

On to `O=C1C=C(O)C(=O)C(c2c[nH]c3ccc(OCc4ccccc4)cc23)=C1O`, for which the pIC50 in test [1] is 5.26. The inhibition came to 26% in test [3], 50% in test [4] and 100% in test [5].

In the case of `O=C1C=C(O)C(=O)C(c2c[nH]c3ccc(F)cc23)=C1O`, the inhibition was 23% in test [3], 32% in test [4] and 39% in test [5].

In the case of `O=C1C=C(O)C(=O)C(c2c[nH]c3cccc(F)c23)=C1O`, the inhibition in test [3] came out at 0%; in test [4], 5%; in test [5], 20%.

Regarding `COc1cc2[nH]cc(C3=C(O)C(O)=CC(=O)C3=O)c2cc1OC`, the inhibition amounted to 20% in test [3], 19% in test [4] and 54% in test [5].

For the compound `CC(C)(C)c1[nH]c2ccccc2c1C1=C(O)C(O)=CC(=O)C1=O`, the results for the inhibition in test [3], in test [4] and in test [5] were 0%, 11% and 30%, respectively.

For `Cc1[nH]c2ccc(Cl)cc2c1C1=C(O)C(O)=CC(=O)C1=O`, the values for the inhibition in test [3], in test [4] and in test [5] were 30%, 42% and 0%, respectively.

On to `O=C1C=C(O)C(=O)C(c2c[nH]c3c(Cl)cccc23)=C1O`, for which the inhibition in test [3] was 54%; in test [4], 23%; in test [5], 0%.

With `CCc1[nH]c2ccccc2c1C1=C(O)C(O)=CC(=O)C1=O`, the inhibition in test [3] stood at 14%; in test [4], 36%; in test [5], 15%.

As for `O=C1C=C(O)C(=O)C(c2c[nH]c3ccc(Br)cc23)=C1O`, the pIC50 in test [1] was 5.24. Besides, the inhibition was 26% in test [3], 55% in test [4] and 83% in test [5].

`CC1(c2[nH]c3ccccc3c2C2=C(O)C(O)=CC(=O)C2=O)CCCCC1`: the values for the inhibition in test [3], in test [4] and in test [5] were 22%, 11% and 44%, respectively.

`O=C1C=C(O)C(=O)C(c2c[nH]c3cc(OCc4ccccc4)ccc23)=C1O`: the figures for the inhibition in test [3], in test [4] and in test [5] were 92%, 97% and 82%, respectively.

Consider `O=C1C=C(O)C(=O)C(c2c[nH]c3cccc(OCc4ccccc4)c23)=C1O`, for which the inhibition was 2% in test [3], 0% in test [4] and 48% in test [5].

For the compound `Cc1ccc2c(C3=C(O)C(O)=CC(=O)C3=O)c(C)[nH]c2c1`, the inhibition in test [3] was determined as 0%; in test [4], 16%; in test [5] it was 0%.

On to `COc1cccc2[nH]cc(C3=C(O)C(O)=CC(=O)C3=O)c12`, for which the inhibition in test [3] stood at 19%; in test [4], 21%; in test [5], 40%.

As for `COc1ccc2[nH]cc(C3=C(O)C(O)=CC(=O)C3=O)c2c1`, the inhibition in test [3], in test [4] and in test [5] was 0% in each case.

Turning to `CC1(c2[nH]c3ccccc3c2C2=C(O)C(O)=CC(=O)C2=O)CC1`, the inhibition was found to be 0% in test [3], 17% in test [4] and 0% in test [5].

Turning to `Cc1[nH]c2ccccc2c1C1=C(O)C(O)=CC(=O)C1=O`, the inhibition in test [3] was found to be 5%; in test [4] it was 9%; in test [5], 24%.

Take `COc1cccc2c(C3=C(O)C(O)=CC(=O)C3=O)c[nH]c12`: the inhibition in test [3] was 13%; in test [4], 15%; in test [5], 0%.

Take `CC(C)c1[nH]c2ccccc2c1C1=C(O)C(O)=CC(=O)C1=O`: the inhibition was 0% in test [3], 13% in test [4] and 7% in test [5].

For `COc1ccc2[nH]c(C)c(C3=C(O)C(O)=CC(=O)C3=O)c2c1`, the results for the inhibition in test [3], in test [4] and in test [5] were 31%, 0% and 0%, respectively.

As for `C=CC(C)(C)c1[nH]c2ccccc2c1C1=C(O)C(O)=CC(=O)C1=O`, the inhibition in test [3] amounted to 21%; in test [4], 0%; in test [5], 12%.

`O=C1C=C(O)C(=O)C(c2c[nH]c3cccc(Br)c23)=C1O`: the inhibition in test [3] was determined as 54%; in test [4] it was 6%; in test [5], 51%.

For `Cc1cccc2[nH]cc(C3=C(O)C(O)=CC(=O)C3=O)c12`, the inhibition turned out to be 28% in test [3], 9% in test [4] and 39% in test [5].

In the case of `O=C1C=C(O)C(=O)C(c2c[nH]c3c(F)cccc23)=C1O`, the inhibition in test [3] is 68%; in test [4], 67%; in test [5], 100%.

Turning to `O=C1C=C(O)C(=O)C(c2c[nH]c3ccc(Cl)cc23)=C1O`, the inhibition in test [3] came out at 45%; in test [4], 32%; in test [5], 59%.

Consider `O=C1C=C(O)C(=O)C(c2c[nH]c3cc4c(cc23)OCO4)=C1O`, for which the inhibition in test [3] was 63%; in test [4], 88%; in test [5], 99%.

In the case of `Cn1cc(C2=C(O)C(O)=CC(=O)C2=O)c2ccccc21`, the inhibition in test [3] was found to be 19%; in test [4], 42%; in test [5], 18%.

Regarding `O=C1C=C(O)C(=O)C(c2c(-c3ccccc3)[nH]c3ccccc23)=C1O`, the inhibition was 18% in test [3], 38% in test [4] and 40% in test [5].

On to `O=C1C=C(O)C(=O)C(c2c[nH]c3c(Br)cccc23)=C1O`, for which the inhibition in test [3] was determined as 11%; in test [4] it was 45%; in test [5], 11%.

Take `O=C1C=C(O)C(=O)C(c2c[nH]c3cc(F)ccc23)=C1O`: the figures for the inhibition in test [3], in test [4] and in test [5] were 48%, 90% and 97%, respectively.

With `Cc1cccc2c(C3=C(O)C(O)=CC(=O)C3=O)c[nH]c12`, the inhibition in test [3] came out at 1%; in test [4], 0%; in test [5], 0%.

For `Cc1[nH]c2c(C)cccc2c1C1=C(O)C(O)=CC(=O)C1=O`, the inhibition in test [3], in test [4] and in test [5] was 0% each time.
